Measurements reported in ChEMBL document CHEMBL2157980, “Discovery of SCH 900229, a Potent Presenilin 1 Selective γ-Secretase Inhibitor for the Treatment of Alzheimer's Disease” (ACS Med Chem Lett, 2012).
Blank lines part the entries; values can stand above or below the compound they belong to. Active and inactive are the calls of the source. The calls are words filed in the database; no cut-off is given here.

How the values were obtained:
[1] = biological target: T1, Presenilin-1 (Homo sapiens, UniProt P49768); experiment: Inhibition of PS1 gamma-secretase assessed as reduction of amyloid beta-40 production by membrane based assay
Method in brief: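 Aβ40 production was measured in a membrane-based assay. IC50 was the average of at least two measurements, with standard deviation 20%.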

[2] = biological target: Presenilin-2 (Homo sapiens, UniProt P49810); experiment: Inhibition of PS2 gamma-secretase expressed in HEK cells harboring Awe-Lon gene assessed as reduction of amyloid beta-42 production; assay type: cell-based, HEK293
Chain of Presenilin-2 (P49810 1-297 limits assumed): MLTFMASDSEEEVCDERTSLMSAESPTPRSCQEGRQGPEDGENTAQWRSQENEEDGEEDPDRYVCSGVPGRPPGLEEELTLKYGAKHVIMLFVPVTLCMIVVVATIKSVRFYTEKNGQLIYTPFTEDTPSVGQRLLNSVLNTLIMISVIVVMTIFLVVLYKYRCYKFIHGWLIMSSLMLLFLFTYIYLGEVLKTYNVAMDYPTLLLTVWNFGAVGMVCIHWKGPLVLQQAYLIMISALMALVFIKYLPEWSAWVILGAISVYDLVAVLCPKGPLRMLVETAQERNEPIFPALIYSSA
Chain of Presenilin-2 (P49810 298-448 limits assumed): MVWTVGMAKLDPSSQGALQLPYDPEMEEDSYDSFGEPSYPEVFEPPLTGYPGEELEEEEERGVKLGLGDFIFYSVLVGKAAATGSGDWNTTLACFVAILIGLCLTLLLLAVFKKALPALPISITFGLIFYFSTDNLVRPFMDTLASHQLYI

[3] = biological target: T1, Presenilin-1; experiment: Inhibition of PS1 gamma-secretase expressed in HEK cells harboring Awe-Lon gene assessed as reduction of amyloid beta-40 production; assay type: cell-based, HEK293
Method in brief: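 Cell-based Aβ40 production assay in HEK293 cells carrying APP Awe-Lon. IC50 was the average of at least two determinations, with standard deviation 20%.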

[4] = Selectivity ratio of IC50 for PS2 gamma-secretase to IC50 for PS1 gamma-secretase
Method in brief: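 Inhibitors were tested against reconstituted γ-secretase complexes containing PS1 or PS2. The result is expressed as the PS2/PS1 ratio of IC50 values.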

[5] = AUC (0 to infinity) in dog at 5 mg/kg, po administered with 0.4% HPMC; details: plasma
[6] = tested on: Mus musculus; experiment: Toxicity in po dosed transgenic CRND8 mouse assessed as reduction in thymus size administered bid for 6 days; assay type: organism-based; details: in vivo, 144 h
Method in brief: (§1)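 In the same subchronic design (oral BID dosing for 6 days in CRND8 mice), Notch-related effects were examined as thymus size reduction and intestinal goblet cell hyperplasia.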

[7] = Cmax in dog at 5 mg/kg, po administered with 0.4% HPMC; details: in vivo
[8] = AUC (0 to infinity) in rat at 10 mg/kg, po administered with 0.4% HPMC; assay type: ADME, organism-based; set-up: time infinity, dose 10 mg/kg, route oral; details: plasma
Method in brief: (§2)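 Rats (n = 3) were dosed orally at 10 mg/kg in either 20% HPβCD or 0.4% HPMC. AUC(0−∞), Cmax, Tmax and T1/2 were taken from the oral profile, with averaged values. Bioavailability (F) was referenced to iv dosing at 5 mg/kg.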

[9] = AUC (0 to infinity) in monkey at 5 mg/kg, po administered with 0.4% HPMC; details: rhesus monkey, plasma
[10] = tested on: Mus musculus; experiment: Antialzheimer activity in po dosed transgenic CRND8 mouse assessed as decrease of amyloid beta-40 level in plasma after 3 hrs; assay type: functional
Method in brief: (§3)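 CRND8 mice received a single acute oral dose. Plasma and cortical Aβ40 were measured at the 3 h time point, and ED50 was derived from the dose response.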

[11] = Clearance in rat at 5 mg/kg, iv administered with 0.4% HPMC; assay type: ADME, organism-based; set-up: dose 5 mg/kg, route intravenous; details: in vivo
Method in brief: (§4)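 CL and Vd(ss) came from iv administration at 5 mg/kg in rat and 2.5 mg/kg each in monkey and dog. Values are averages of three animals per species.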

[12] = Clearance in dog at 2.5 mg/kg, iv administered with 0.4% HPMC; assay type: ADME, organism-based, Canis lupus familiaris; set-up: dose 2.5 mg/kg, route intravenous; details: in vivo; method in brief: as §4
[13] = Tmax in rat at 10 mg/kg, po administered with 20% HPbetaCD; assay type: ADME, organism-based; set-up: dose 10 mg/kg, route oral; details: in vivo; method in brief: as §2
[14] = organism: Canis familiaris; experiment: Antialzheimer activity in dog assessed as decrease of amyloid beta-40 level in CSF; assay type: functional, organism-based; details: Canis lupus familiaris
[15] = Oral bioavailability in dog at 5 mg/kg administered with 0.4% HPMC; details: in vivo
[16] = organism: Canis familiaris; experiment: Antialzheimer activity in dog assessed as decrease of amyloid beta-40 level in plasma; assay type: functional, organism-based; details: Canis lupus familiaris
[17] = Tmax in monkey at 5 mg/kg, po administered with 0.4% HPMC; details: rhesus monkey, in vivo
[18] = Volume of distribution at steady state in monkey at 2.5 mg/kg, iv administered with 0.4% HPMC; assay type: ADME, organism-based, Macaca mulatta; set-up: dose 2.5 mg/kg, route intravenous; details: rhesus monkey, in vivo, read-out: Vdss; method in brief: as §4
[19] = organism: Canis familiaris; experiment: Antialzheimer activity in dog assessed as decrease of amyloid beta-40 level in cortex; assay type: functional, organism-based; details: Canis lupus familiaris
[20] = Cmax in monkey at 5 mg/kg, po administered with 0.4% HPMC; details: rhesus monkey, in vivo
[21] = Cmax in rat at 10 mg/kg, po administered with 0.4% HPMC; assay type: ADME, organism-based; set-up: dose 10 mg/kg, route oral; details: in vivo; method in brief: as §2
[22] = Oral bioavailability in monkey at 5 mg/kg administered with 0.4% HPMC; details: rhesus monkey, in vivo
[23] = tested on: Mus musculus; experiment: Toxicity in po dosed transgenic CRND8 mouse assessed as intestinal goblet cell hyperplasia administered bid for 6 days; assay type: organism-based; details: in vivo, 144 h; method in brief: as §1
[24] = tested on: Mus musculus; experiment: Antialzheimer activity in B6C3F1 mouse assessed as reduction of amyloid beta-40 level in plasma at 30 mg/kg, po after 3 hrs; assay type: functional; set-up: scale not given: the % may be the effect or the level left
Method in brief: (§5)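 B6C3F1 mice were dosed orally at 10 or 30 mg/kg. Aβ40 in plasma and cortex was measured 3 h after dosing and expressed as % change, with lowering shown as negative.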

[25] = Cmax in rat at 10 mg/kg, po administered with 20% HPbetaCD; assay type: ADME, organism-based; set-up: dose 10 mg/kg, route oral; details: in vivo; method in brief: as §2
[26] = Volume of distribution at steady state in dog at 2.5 mg/kg, iv administered with 0.4% HPMC; assay type: ADME, organism-based, Canis lupus familiaris; set-up: dose 2.5 mg/kg, route intravenous; details: in vivo, read-out: Vdss; method in brief: as §4
[27] = Tmax in dog at 5 mg/kg, po administered with 0.4% HPMC; details: in vivo
[28] = Clearance in monkey at 2.5 mg/kg, iv administered with 0.4% HPMC; assay type: ADME, organism-based, Macaca mulatta; set-up: dose 2.5 mg/kg, route intravenous; details: rhesus monkey, in vivo; method in brief: as §4
[29] = tested on: Mus musculus; experiment: Antialzheimer activity in po dosed transgenic CRND8 mouse assessed as decrease of amyloid beta-40 level in cortex administered bid for 6 days; assay type: functional; details: 144 h
Method in brief: (§6)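 In a subchronic study, CRND8 mice were dosed orally BID for 6 days. Aβ40 lowering in plasma and cortex was measured, and ED50 was derived.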

[30] = Oral bioavailability in rat at 10 mg/kg administered with 0.4% HPMC; assay type: ADME, organism-based; details: in vivo; method in brief: as §2
[31] = Half life in monkey at 5 mg/kg, po administered with 0.4% HPMC; details: rhesus monkey, in vivo
[32] = Half life in dog at 5 mg/kg, po administered with 0.4% HPMC; details: in vivo
[33] = Clearance in rat at 5 mg/kg, iv administered with 20% HPbetaCD; assay type: ADME, organism-based; set-up: dose 5 mg/kg, route intravenous; details: in vivo; method in brief: as §4
[34] = Oral bioavailability in rat at 10 mg/kg administered with 20% HPbetaCD; assay type: ADME, organism-based; details: in vivo; method in brief: as §2
[35] = tested on: Mus musculus; experiment: Antialzheimer activity in po dosed transgenic CRND8 mouse assessed as decrease of amyloid beta-40 level in plasma administered bid for 6 days; assay type: functional; details: 144 h; method in brief: as §6
[36] = tested on: Mus musculus; experiment: Antialzheimer activity in po dosed transgenic CRND8 mouse assessed as decrease of amyloid beta-40 level in cortex after 3 hrs; assay type: functional; method in brief: as §3
[37] = Half life in rat at 10 mg/kg, po administered with 0.4% HPMC; assay type: ADME, organism-based; set-up: dose 10 mg/kg, route oral; details: in vivo; method in brief: as §2
[38] = AUC (0 to infinity) in rat at 10 mg/kg, po administered with 20% HPbetaCD; assay type: ADME, organism-based; set-up: time infinity, dose 10 mg/kg, route oral; details: plasma; method in brief: as §2
[39] = Tmax in rat at 10 mg/kg, po administered with 0.4% HPMC; assay type: ADME, organism-based; set-up: dose 10 mg/kg, route oral; details: in vivo; method in brief: as §2
[40] = tested on: Mus musculus; experiment: Antialzheimer activity in B6C3F1 mouse assessed as reduction of amyloid beta-40 level in cortex at 30 mg/kg, po after 3 hrs; assay type: functional; set-up: scale not given: the % may be the effect or the level left; method in brief: as §5
[41] = Volume of distribution at steady state in rat at 5 mg/kg, iv administered with 20% HPbetaCD; assay type: ADME, organism-based; set-up: dose 5 mg/kg, route intravenous; details: in vivo, read-out: Vdss; method in brief: as §4
[42] = biological target: T1, Presenilin-1; experiment: Inhibition of PS1 gamma-secretase expressed in HEK cells harboring Awe-Lon gene assessed as notch cleavage; assay type: cell-based, HEK293
[43] = Volume of distribution at steady state in rat at 5 mg/kg, iv administered with 0.4% HPMC; assay type: ADME, organism-based; set-up: dose 5 mg/kg, route intravenous; details: in vivo, read-out: Vdss; method in brief: as §4
[44] = Half life in rat at 10 mg/kg, po administered with 20% HPbetaCD; assay type: ADME, organism-based; set-up: dose 10 mg/kg, route oral; details: in vivo; method in brief: as §2
[45] = tested on: Mus musculus; experiment: Antialzheimer activity in transgenic CRND8 mouse assessed as increase of amyloid beta-40 level in plasma at 30 mg/kg, po after 3 hrs; assay type: functional
Method in brief: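 CRND8 mice were dosed orally at 30 mg/kg. Aβ40 in plasma and cortex was measured 3 h post-dose and reported as % change, negative for lowering and positive for increase.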

Compound: CS(=O)(=O)CC[C@H]1OCC[C@]2(S(=O)(=O)c3ccc(Cl)cc3)c3c(F)ccc(F)c3OC[C@H]12
IC50 [1]: 377 nM

Compound: CS(=O)(=O)CC[C@@H]1OCC[C@@]2(S(=O)(=O)c3ccc(Cl)cc3)c3c(F)ccc(F)c3OC[C@@H]12
AUC(0-inf) [5]: 85.6 µM·h | Activity [6]: Non-toxic | Cmax [7]: 2740 nM | AUC(0-inf) [8]: 1 µM·h | AUC(0-inf) [9]: 8.9 µM·h | ED50 [10]: 0.5 mg/kg | clearance [11]: 20.8 mL/min/kg | clearance [12]: 1.7 mL/min/kg | Tmax [13]: 0.7 h | Activity [14]: Active | Ratio IC50 [4]: 25 | bioavailability [15]: 86% | Activity [16]: Active | Tmax [17]: 1.7 h | Vd [18]: 1.9 L/kg | IC50 [2]: 1 nM | Activity [19]: Active | Cmax [20]: 1390 nM | Cmax [21]: 240 nM | bioavailability [22]: 45% | Activity [23]: Non-toxic | Activity [24]: 89% | Cmax [25]: 650 nM | Vd [26]: 3.1 L/kg | IC50 [3]: 4 nM | Tmax [27]: 2 h | clearance [28]: 8.2 mL/min/kg | ED50 [29]: 0.3 mg/kg | bioavailability [30]: 6.4% | half-life [31]: 4.6 h | half-life [32]: 23.9 h | clearance [33]: 69 mL/min/kg | IC50 [1]: 1.3 nM | bioavailability [34]: 29% | ED50 [35]: 0.4 mg/kg | ED50 [36]: 0.4 mg/kg | half-life [37]: 1 h | AUC(0-inf) [38]: 1.4 µM·h | Tmax [39]: 0.3 h | Activity [40]: 78% | Vd [41]: 5.4 L/kg | IC50 [42]: 46 nM | Vd [43]: 3.4 L/kg | half-life [44]: 1.1 h

Compound: N#CCC[C@@H]1OCC[C@@]2(S(=O)(=O)c3ccc(Cl)cc3)c3c(F)ccc(F)c3OC[C@@H]12 (racemic)
Activity [45]: 18% | Ratio IC50 [4]: 6 | IC50 [2]: 16 nM | IC50 [3]: 37 nM | IC50 [1]: 22 nM

The next lines start with results.

IC50 [2]: 20 nM | IC50 [3]: 48 nM | IC50 [1]: 24 nM
Compound: CCNC(=O)OCC[C@@H]1OCC[C@@]2(S(=O)(=O)c3ccc(Cl)cc3)c3c(F)ccc(F)c3OC[C@@H]12 (racemic)

Ratio IC50 [4]: 3 | IC50 [2]: 6 nM | IC50 [3]: 8 nM | IC50 [1]: 8 nM
Compound: CNC(=O)OCC[C@@H]1OCC[C@@]2(S(=O)(=O)c3ccc(Cl)cc3)c3c(F)ccc(F)c3OC[C@@H]12 (racemic)

Ratio IC50 [4]: 26 | IC50 [2]: 2 nM | IC50 [3]: 5 nM | IC50 [1]: 3 nM
Compound: CCS(=O)(=O)CC[C@@H]1OCC[C@@]2(S(=O)(=O)c3ccc(Cl)cc3)c3c(F)ccc(F)c3OC[C@@H]12
Activity [24]: 60% | Activity [40]: 79%
